# Experiments:
# [1] = Antiproliferative activity against human CAR cells after 48 hrs by MTT assay; type: functional, cell-based
# Method in brief: (§1)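 CAR cells (CAL27 made cisplatin-resistant by 10 cycles of 10–80 μM cisplatin) kept in DMEM/10% FBS with 80 μM cisplatin. Seeded 2×10^4 cells/well and exposed to 0, 25, 50, 75 and 100 μM for 48 or 72 h, with 0.5% DMSO as vehicle. MTT (500 μg/ml) added for 4 h at 37 °C, formazan dissolved in DMSO, A570 read as % of control, IC50 derived.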
# [2] = Antiproliferative activity against human CAR cells after 72 hrs by MTT assay; type: functional, cell-based; method in brief: as §1
# [3] = Antitumor activity against human CAR cells xenografted in BALB/c nude mouse assessed as tumor weight at 25 mg/kg, po qd administered for 30 days measured on day 31 relative to control; type: functional
# Method in brief: (§2)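 Male BALB/c nude mice, four weeks old, implanted subcutaneously in the flank with CAR cells (cisplatin-resistant CAL27 kept in 80 μM cisplatin), 1×10^7 cells/mouse in 0.2 mL medium:Matrigel 1:1. Dosing began at ~50 mm3 tumors (day 22), eight mice/group, oral once daily for 30 days; vehicle 1,2-propanediol. Sacrificed day 31; excised tumors weighed, compared to vehicle controls.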
# [4] = Antitumor activity against human CAR cells xenografted in BALB/c nude mouse assessed as inhibition of tumor weight at 50 mg/kg, po qd administered for 30 days measured on day 31 relative to control; type: functional; set-up: scale not given: the % may be the effect or the level left; method in brief: as §2
# [5] = Antitumor activity against human CAR cells xenografted in BALB/c nude mouse assessed as inhibition of tumor weight at 100 mg/kg, po qd administered for 30 days measured on day 31 relative to control; type: functional; set-up: scale not given: the % may be the effect or the level left; method in brief: as §2
# Mus musculus [6] = experiment: Toxicity in BALB/c nude mouse xenografted with human CAR cells assessed as change in body weight at 25 to 100 mg/kg, po qd administered for 30 days measured during compound dosing; type: organism-based; settings: in vivo, 720 h
# Method in brief: (§3)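 During the 30-day once-daily oral dosing (25–100 mg/kg) of CAR-xenografted nude mice, body weight, food intake and behaviour were tracked and compared with vehicle-treated controls.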
# Mus musculus [7] = experiment: Toxicity in BALB/c nude mouse xenografted with human CAR cells assessed as change in food consumption at 25 to 100 mg/kg, po qd administered for 30 days measured during compound dosing; type: organism-based; settings: in vivo, 720 h; method in brief: as §3
# Mus musculus [8] = experiment: Toxicity in BALB/c nude mouse xenografted with human CAR cells assessed as change in behavior at 25 to 100 mg/kg, po qd administered for 30 days measured during compound dosing; type: organism-based; settings: in vivo, 720 h; method in brief: as §3
# Mus musculus [9] = experiment: Toxicity in BALB/c nude mouse xenografted with human CAR cells assessed as total protein levels in blood at 25 mg/kg, po qd administered for 30 days measured on day 31 (reference value: 5.6 +/- 0.283 g/dL); type: organism-based; settings: in vivo, 720 h
# Mus musculus [10] = experiment: Toxicity in BALB/c nude mouse xenografted with human CAR cells assessed as total protein levels in blood at 50 mg/kg, po qd administered for 30 days measured on day 31 (reference value: 5.6 +/- 0.283 g/dL); type: organism-based; settings: in vivo, 720 h
# Mus musculus [11] = experiment: Toxicity in BALB/c nude mouse xenografted with human CAR cells assessed as total protein levels in blood at 100 mg/kg, po qd administered for 30 days measured on day 31 (reference value: 5.6 +/- 0.283 g/dL); type: organism-based; settings: in vivo, 720 h
# Mus musculus [12] = experiment: Toxicity in BALB/c nude mouse xenografted with human CAR cells assessed as albumin levels in blood at 25 mg/kg, po qd administered for 30 days measured on day 31 (reference value: 3.45 +/- 0.138 g/dL); type: organism-based; settings: in vivo, 720 h
# Mus musculus [13] = experiment: Toxicity in BALB/c nude mouse xenografted with human CAR cells assessed as albumin levels in blood at 50 mg/kg, po qd administered for 30 days measured on day 31 (reference value: 3.45 +/- 0.138 g/dL); type: organism-based; settings: in vivo, 720 h
# Mus musculus [14] = experiment: Toxicity in BALB/c nude mouse xenografted with human CAR cells assessed as albumin levels in blood at 100 mg/kg, po qd administered for 30 days measured on day 31 (reference value: 3.45 +/- 0.138 g/dL); type: organism-based; settings: in vivo, 720 h
# Mus musculus [15] = experiment: Toxicity in BALB/c nude mouse xenografted with human CAR cells assessed as blood urea nitrogen levels in blood at 25 mg/kg, po qd administered for 30 days measured on day 31 (reference value: 27.7 +/- 4.116 mg/dL); type: organism-based; settings: in vivo, 720 h
# Mus musculus [16] = experiment: Toxicity in BALB/c nude mouse xenografted with human CAR cells assessed as blood urea nitrogen levels in blood at 50 mg/kg, po qd administered for 30 days measured on day 31 (reference value: 27.7 +/- 4.116 mg/dL); type: organism-based; settings: in vivo, 720 h
# Mus musculus [17] = experiment: Toxicity in BALB/c nude mouse xenografted with human CAR cells assessed as blood urea nitrogen levels in blood at 100 mg/kg, po qd administered for 30 days measured on day 31 (reference value: 27.7 +/- 4.116 mg/dL); type: organism-based; settings: in vivo, 720 h
# Mus musculus [18] = experiment: Toxicity in BALB/c nude mouse xenografted with human CAR cells assessed as creatinine levels in blood at 25 mg/kg, po qd administered for 30 days measured on day 31 (reference value: 1 +/- 0.18 mg/dL); type: organism-based; settings: in vivo, 720 h
# Mus musculus [19] = experiment: Toxicity in BALB/c nude mouse xenografted with human CAR cells assessed as creatinine levels in blood at 50 mg/kg, po qd administered for 30 days measured on day 31 (reference value: 1 +/- 0.18 mg/dL); type: organism-based; settings: in vivo, 720 h
# Mus musculus [20] = experiment: Toxicity in BALB/c nude mouse xenografted with human CAR cells assessed as creatinine levels in blood at 100 mg/kg, po qd administered for 30 days measured on day 31 (reference value: 1 +/- 0.18 mg/dL); type: organism-based; settings: in vivo, 720 h
# Mus musculus [21] = experiment: Toxicity in BALB/c nude mouse xenografted with human CAR cells assessed as uric acid levels in blood at 25 mg/kg, po qd administered for 30 days measured on day 31 (reference value: 4.65 +/- 0.864 mg/dL); type: organism-based; settings: in vivo, 720 h
# Mus musculus [22] = experiment: Toxicity in BALB/c nude mouse xenografted with human CAR cells assessed as uric acid levels in blood at 50 mg/kg, po qd administered for 30 days measured on day 31 (reference value: 4.65 +/- 0.864 mg/dL); type: organism-based; settings: in vivo, 720 h
# Mus musculus [23] = experiment: Toxicity in BALB/c nude mouse xenografted with human CAR cells assessed as uric acid levels in blood at 100 mg/kg, po qd administered for 30 days measured on day 31 (reference value: 4.65 +/- 0.864 mg/dL); type: organism-based; settings: in vivo, 720 h
# Mus musculus [24] = experiment: Toxicity in BALB/c nude mouse xenografted with human CAR cells assessed as glucose levels in blood at 25 mg/kg, po qd administered for 30 days measured on day 31 (reference value: 180 +/- 10.392 mg/dL); type: organism-based; settings: in vivo, 720 h
# Mus musculus [25] = experiment: Toxicity in BALB/c nude mouse xenografted with human CAR cells assessed as glucose levels in blood at 50 mg/kg, po qd administered for 30 days measured on day 31 (reference value: 180 +/- 10.392 mg/dL); type: organism-based; settings: in vivo, 720 h
# Mus musculus [26] = experiment: Toxicity in BALB/c nude mouse xenografted with human CAR cells assessed as glucose levels in blood at 100 mg/kg, po qd administered for 30 days measured on day 31 (reference value: 180 +/- 10.392 mg/dL); type: organism-based; settings: in vivo, 720 h
# [27] = Prodrug conversion in Sprague-Dawley rat whole blood assessed as formation of pterostilbene-4'-O-sulfate by measuring Tmax of metabolite at 100 mg/kg, po using HPbetaCD, PEG300, H2O formulation at 20:10:70 by LC-MS method; type: ADME, organism-based; settings: in vivo
# Method in brief: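 Male Sprague-Dawley rats (200–220 g), n = 3, given a single oral 100 mg/kg dose in HPβCD:PEG300:H2O 20:10:70 (10 mg/mL). Tail-vein blood collected into heparin at 0.5–24 h (0.5, 1, 1.5, 2, 3, 4, 5, 6, 8, 24 h).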
smiles,measurement,setting,value
COc1ccc(/C=C/c2cc(OC)cc(OC(=O)C(C)(CO)CO)c2)cc1,IC50,[1],64.2 µM
same,IC50,[2],67.3 µM
CC(CO)(CO)C(=O)Oc1ccc(/C=C/c2cc(OC(=O)C(C)(CO)CO)cc(OC(=O)C(C)(CO)CO)c2)cc1,IC50,[2],124 µM
COc1ccc(/C=C/c2cc(OC(=O)C(C)(CO)CO)cc(OC(=O)C(C)(CO)CO)c2)cc1,IC50,[1],73.9 µM
same,IC50,[2],70.8 µM
CC(=O)Oc1cc(/C=C/c2ccc(OC(=O)C(C)(CO)CO)cc2)cc(OC(C)=O)c1,IC50,[1],103 µM
same,IC50,[2],116 µM
COc1cc(/C=C/c2ccc(OC(=O)C(C)(CO)CO)cc2)cc(OC(C)=O)c1,IC50,[1],52 µM
same,IC50,[2],50.3 µM
CC(=O)Oc1cc(/C=C/c2ccc(OC(=O)C(C)(CO)CO)cc2)cc(OC(=O)C(C)(CO)CO)c1,IC50,[1],122 µM
same,IC50,[2],119 µM
COc1ccc(/C=C/c2cc(O)cc(OC)c2)cc1,IC50,[1],100 µM
same,IC50,[2],98.3 µM
COc1cc(/C=C/c2ccc(OC(=O)C(C)(CO)CO)cc2)cc(OC)c1,IC50,[1],73.2 µM
same,IC50,[2],32.6 µM
same,Activity,[3],60%
same,Activity,[4],47%
same,Activity,[5],22%
same,Activity,Mus musculus [6],Non-Toxic
same,Activity,Mus musculus [7],Non-Toxic
same,Activity,Mus musculus [8],Non-Toxic
same,Activity,Mus musculus [9],5.383 g/dL
same,Activity,Mus musculus [10],5.583 g/dL
same,Activity,Mus musculus [11],5.283 g/dL
same,Activity,Mus musculus [12],3.666 g/dL
same,Activity,Mus musculus [13],3.417 g/dL
same,Activity,Mus musculus [14],3.4 g/dL
same,Activity,Mus musculus [15],28.2 mg/dL
same,Activity,Mus musculus [16],30.95 mg/dL
same,Activity,Mus musculus [17],29.25 mg/dL
same,Activity,Mus musculus [18],1.133 mg/dL
same,Activity,Mus musculus [19],0.91 mg/dL
same,Activity,Mus musculus [20],0.83 mg/dL
same,Activity,Mus musculus [21],4.567 mg/dL
same,Activity,Mus musculus [22],5.45 mg/dL
same,Activity,Mus musculus [23],5.05 mg/dL
same,Activity,Mus musculus [24],181.333 mg/dL
same,Activity,Mus musculus [25],172.5 mg/dL
same,Activity,Mus musculus [26],196.5 mg/dL
same,Tmax,[27],2 h
COc1cc(O)cc(/C=C/c2ccc(OC(=O)C(C)(CO)CO)cc2)c1,IC50,[2],64 µM
CC(CO)(CO)C(=O)Oc1cc(O)cc(/C=C/c2ccc(O)cc2)c1,IC50,[1],54.9 µM
COc1cc(/C=C/c2ccc(OC(=O)C(C)(CO)CO)cc2)cc(OC(=O)C(C)(CO)CO)c1,IC50,[1],56.5 µM
same,IC50,[2],59.8 µM
Oc1ccc(/C=C/c2cc(O)cc(O)c2)cc1 [RESVERATROL],IC50,[2],88.3 µM
